Test results: ChEMBL document CHEMBL5154920, “Ispinesib as an Effective Warhead for the Design of Autophagosome-Tethering Chimeras: Discovery of Potent Degraders of Nicotinamide Phosphoribosyltransferase (NAMPT)” (J Med Chem, 2022)
Active and inactive are the calls of the source. The rule behind the calls is not given here.

Tests used:
[1] = biological target: T1, Microtubule-associated protein 1 light chain 3 beta (Homo sapiens, UniProt Q9GZQ8); assay: Binding affinity to human recombinant LC3B assessed as dissociation constant incubated for 30 mins by fluorescence anisotropy assay
In short: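 Fluorescence anisotropy used fluorescein-labeled ispinesib as the tracer, diluted to 50 nM in HEPES buffer, final 25 nM. A twofold serial dilution of LC3 protein in HEPES buffer was added. KD was derived from anisotropy. Measurements were done in triplicate and given as mean ± standard deviation.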

HeLa = assay: Drug localization in human HeLa cells by measuring colocalization with lysosome probe treated for 2 hrs by confocal microscopy; assay type: functional, cell-based
In short: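 HeLa cells were treated with the green fluorescent probe for 2 h, then stained with a red lysosome probe for another 1.5 h. Colocalization was imaged by confocal microscopy.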

[2] = biological target: T2, Nicotinamide phosphoribosyltransferase (Homo sapiens, UniProt P43490); assay: Inhibition of NAMPT (unknown origin) measured after 90 mins by measuring fluorescence intensity
Target sequence in this assay (P43490 whole entry): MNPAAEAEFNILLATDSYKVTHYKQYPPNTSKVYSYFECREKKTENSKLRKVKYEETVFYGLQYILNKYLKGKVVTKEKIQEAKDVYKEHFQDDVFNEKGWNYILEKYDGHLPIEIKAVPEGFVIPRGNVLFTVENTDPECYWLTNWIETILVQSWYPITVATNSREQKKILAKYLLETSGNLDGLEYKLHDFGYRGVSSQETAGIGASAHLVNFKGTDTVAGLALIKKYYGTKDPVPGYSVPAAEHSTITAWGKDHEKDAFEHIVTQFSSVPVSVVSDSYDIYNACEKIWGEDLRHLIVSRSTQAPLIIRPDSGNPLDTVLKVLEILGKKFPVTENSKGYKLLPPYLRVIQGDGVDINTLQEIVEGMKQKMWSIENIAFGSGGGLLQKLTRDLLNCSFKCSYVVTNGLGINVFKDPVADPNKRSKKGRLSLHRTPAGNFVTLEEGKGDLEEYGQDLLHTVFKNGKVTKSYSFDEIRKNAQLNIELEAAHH

[3] = biological target: T3, LC3/Nicotinamide phosphoribosyltransferase (Homo sapiens) (UniProt P43490+Q9BXW4+Q9GZQ8+Q9H492); assay: Autophagosome tethering activity at NAMPT overexpressing human A2780 cells assessed as lysosome-mediated degradation of NAMPT at 3 uM incubated for 48 hrs; assay type: cell-based
In short: (§1)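 A2780 cells were exposed to compound for 48 h. The medium was then removed and the cells washed three times with PBS and lysed on ice in RIPA buffer for 30 min. Lysates were centrifuged at 1.2 × 10^5 g, 4 °C, for 15 min. Protein was quantified by BCA and denatured at 100 °C. Blots were blocked in 5% BSA/TBST for 2 h, probed with primary antibody at 4 °C overnight and secondary for 1 h, and NAMPT was read on Odyssey.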

[4] = biological target: T3, LC3/Nicotinamide phosphoribosyltransferase (Homo sapiens); assay: Autophagosome tethering activity at NAMPT overexpressing human A2780 cells assessed as lysosome-mediated degradation of NAMPT at 0.1 uM incubated for 48 hrs; assay type: cell-based; in short: as §1
A2780 [5] = assay: Antiproliferative activity against human A2780 cells overexpressing NAMPT assessed as cell growth inhibition incubated for 72 hrs; assay type: functional, cell-based; details: A2780, 72 h
[6] = biological target: T2, Nicotinamide phosphoribosyltransferase; assay: Binding affinity to NAMPT in human A2780 cell lysate assessed as thermal stability incubated at 51 to 63 degree Celsius for 4 hrs by Western blotting based CETSA method; assay type: subcellular
In short: (§2)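 CETSA: A2780 cells were seeded at × 107/well and incubated overnight at 37 °C, 5% CO2. Compound was added at the indicated concentration for 4 h. Cells were collected and lysed by three 5-min liquid-nitrogen freeze cycles, then centrifuged at 1.2 × 10^5 g, 4 °C, for 15 min. Supernatants were denatured at 100 °C and protein level was detected by SDS-PAGE.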
Target sequence in this assay (P43490 whole entry, looked up): as the sequence (P43490 whole entry) above

HCT-116 = assay: Antiproliferative activity against human HCT-116 cells expressing NAMPT assessed as cell growth inhibition incubated for 72 hrs; assay type: functional, cell-based
[7] = biological target: T1, Microtubule-associated protein 1 light chain 3 beta; assay: Binding affinity to LC3B (unknown origin) assessed as dissociation constant by surface plasmon resonance analysis
MDA-MB-231 = assay: Antiproliferative activity against human MDA-MB-231 cells overexpressing NAMPT assessed as cell growth inhibition incubated for 72 hrs; assay type: functional, cell-based
[8] = Stability of compound in 1640 culture medium measured up to 72 hrs by HPLC analysis; assay type: physicochemical
A2780 [9] = assay: Binding affinity to KSP in human A2780 cell lysate incubated at 51 to 63 degree Celsius for 4 hrs by Western blotting based CETSA method; assay type: subcellular; in short: as §2
[10] = Inhibition of kinesin spindle protein (unknown origin); design: species or system Homo sapiens
A2780 [11] = assay: Cytotoxicity against human A2780 cells; assay type: functional, cell-based
[12] = biological target: T1, Microtubule-associated protein 1 light chain 3 beta; assay: Binding affinity to human recombinant LC3B assessed as dissociation constant by isothermal titration calorimetry
In short: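 Reverse titration of recombinant LC3B (1500 μM in syringe) into a cell holding 100 μM ligand, in 20 mM HEPES-HCl pH 7.3, 100 mM NaCl, 1% DMSO, at 25 °C. Injections were spaced 120 s apart so the signal returned to baseline. Thermodynamic parameters and KD came from the titration isotherm.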

SMILES | IC50 [2] [nM] | Activity [3] [%] | Activity [4] [%] | other results
Cc1ccc(C(=O)N(CCCNC(=S)Nc2ccc3c(c2)C(=O)OC32c3ccc(O)cc3Oc3cc(O)ccc32)[C@@H](c2nc3cc(Cl)ccc3c(=O)n2Cc2ccccc2)C(C)C)cc1 |  |  |  | Kd [1]: 175 nM; Activity (HeLa): Active
Cc1ccc(C(=O)N(CCCNC(=O)CCCCCCCN2CCN(S(=O)(=O)c3ccc(NC(=S)NCc4cccnc4)cc3)CC2)[C@@H](c2nc3cc(Cl)ccc3c(=O)n2Cc2ccccc2)C(C)C)cc1 | 19 | 83 | 1 | 
O=S(=O)(c1ccc(NC(=S)NCc2cccnc2)cc1)N1CCNCC1 |  |  |  | IC50 (A2780 [5]): 490 nM
Cc1ccc(C(=O)N(CCCNC(=O)CCCCCCCCN2CCN(S(=O)(=O)c3ccc(NC(=S)NCc4cccnc4)cc3)CC2)[C@@H](c2nc3cc(Cl)ccc3c(=O)n2Cc2ccccc2)C(C)C)cc1 | 23 | 91 | 90 | Activity [6]: Active; Activity (HCT-116): Active; Kd [7]: 933 nM; IC50 (A2780 [5]): 46 nM; Activity (MDA-MB-231): Active; Stability [8]: Stable; Activity (A2780 [9]): Active
Cc1ccc(C(=O)N(CCCN)[C@H](c2nc3cc(Cl)ccc3c(=O)n2Cc2ccccc2)C(C)C)cc1 |  |  |  | IC50 [10]: 0.5 nM; Activity (A2780 [11]): Active; Kd [12]: 11800 nM
Cc1ccc(C(=O)N(CCCNC(=O)CCOCCN2CCN(S(=O)(=O)c3ccc(NC(=S)NCc4cccnc4)cc3)CC2)[C@@H](c2nc3cc(Cl)ccc3c(=O)n2Cc2ccccc2)C(C)C)cc1 | 10 | 86 | 1 | 
Cc1ccc(C(=O)N(CCCNC(=O)CCCCCCCCCN2CCN(S(=O)(=O)c3ccc(NC(=S)NCc4cccnc4)cc3)CC2)[C@@H](c2nc3cc(Cl)ccc3c(=O)n2Cc2ccccc2)C(C)C)cc1 | 34 | 92 | 85 | 
Cc1ccc(C(=O)N(CCCNC(=O)CCCCCCCCCCN2CCN(S(=O)(=O)c3ccc(NC(=S)NCc4cccnc4)cc3)CC2)[C@@H](c2nc3cc(Cl)ccc3c(=O)n2Cc2ccccc2)C(C)C)cc1 | 13 | 93 | 33 | 
Cc1ccc(C(=O)N(CCCNC(=O)CCCCCCN2CCN(S(=O)(=O)c3ccc(NC(=S)NCc4cccnc4)cc3)CC2)[C@@H](c2nc3cc(Cl)ccc3c(=O)n2Cc2ccccc2)C(C)C)cc1 | 15 | 86 | 9 | 
Cc1ccc(C(=O)N(CCCNC(=O)CCOCCOCCOCCN2CCN(S(=O)(=O)c3ccc(NC(=S)NCc4cccnc4)cc3)CC2)[C@@H](c2nc3cc(Cl)ccc3c(=O)n2Cc2ccccc2)C(C)C)cc1 | 10 | 91 | 76 | 
